Test results: ChEMBL document CHEMBL1671838, “Discovery of MK-1220: A Macrocyclic Inhibitor of Hepatitis C Virus NS3/4A Protease with Improved Preclinical Plasma Exposure” (ACS Med Chem Lett, 2011)

Key:
[1] = Drug level in Sprague-Dawley rat liver at 5 mg/kg, po after 4 hrs; format: ADME, organism-based; set-up: dose 5 mg/kg, route oral; conditions: read-out: Drug uptake
Method in brief: (§1)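 Rat PK screen: 5 mg/kg given orally in PEG400, n = 2; plasma AUC calculated from a 4 h experiment, and liver concentration measured at 4 h after dosing.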

[2] = AUC in Sprague-Dawley rat plasma at 5 mg/kg, po after 4 hrs; format: ADME, organism-based; set-up: time < 4 hr, dose 5 mg/kg, route oral; method in brief: as §1
Hepatitis C virus [3] = assay: Antiviral activity against HCV1b con1 infected in human HuH7 cells assessed as inhibition of viral replication after 24 hrs in presence of 50% normal human serum; format: functional, organism-based, Hepacivirus hominis; conditions: Con1, Huh-7, 24 h
Method in brief: (§2)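 Cell-based HCV replicon assay giving IC50. Genotype 1b replicon run with 10% fetal bovine serum or with 50% normal human serum. Genotype 2a replicon run with 10% FBS.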

Hepatitis C virus [4] = assay: Antiviral activity against HCV1b con1 infected in human HuH7 cells assessed as inhibition of viral replication after 24 hrs in presence of 10% fetal bovine serum; format: functional, organism-based, Hepacivirus hominis; conditions: Con1, Huh-7, 24 h; method in brief: as §2
[5] = Inhibition of HCV NS3/4A protease expressed Escherichia coli after 1 hr by time-resolved fluorescence assay; set-up: species or system Hepacivirus hominis
Method in brief: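 Binding assay against genotype 1b HCV NS3/4A protease, read by time-resolved fluorescence; potency expressed as Ki.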

Hepatitis C virus [6] = assay: Antiviral activity against HCV2a infected in human HuH7 cells assessed as inhibition of viral replication after 24 hrs in presence of 10% fetal bovine serum; format: functional, organism-based, Hepacivirus hominis; conditions: genotype 2a, Huh-7, 24 h; method in brief: as §2

SMILES | concentration at 4 h [1] | AUC at 4 h [2] | IC50 (Hepatitis C virus [3]) | IC50 (Hepatitis C virus [4]) | Ki [5] | IC50 (Hepatitis C virus [6])
C=C[C@@H]1C[C@]1(NC(=O)[C@@H]1C[C@@H]2CN1C(=O)[C@H](C1Cc3ccccc3C1)NC(=O)OCCC/C=C/c1ccc3ccnc(c3c1)O2)C(=O)NS(=O)(=O)C1CC1 | 4.5 µM | 0.15 µM·h | 20 nM | 5 nM | 0.07 nM | –
C=C[C@@H]1C[C@]1(NC(=O)[C@@H]1C[C@@H]2CN1C(=O)[C@H](C1CCOCC1)NC(=O)OCCC/C=C/c1ccc3ccnc(c3c1)O2)C(=O)NS(=O)(=O)C1CC1 | < 0.2 µM | 0.5 µM·h | 20 nM | 9 nM | 0.07 nM | –
C=C[C@@H]1C[C@]1(NC(=O)[C@@H]1C[C@@H]2CN1C(=O)[C@H](C(C)(C)C)NC(=O)OCCCCCc1cc(OCC)c3ccnc(c3c1)O2)C(=O)NS(=O)(=O)C1CC1 | 15.2 µM | 6.9 µM·h | 500 nM | 6 nM | 0.37 nM | –
C=C[C@@H]1C[C@]1(NC(=O)[C@@H]1C[C@@H]2CN1C(=O)[C@H](C1CCCC1)NC(=O)OCC(C)(C)CCCc1ccc3ccnc(c3c1)O2)C(=O)NS(=O)(=O)C1CC1 | 16 µM | 0.18 µM·h | 10 nM | 2 nM | 0.02 nM | 11 nM
C=C[C@@H]1C[C@]1(NC(=O)[C@@H]1C[C@@H]2CN1C(=O)[C@H](C1CCCCC1)NC(=O)OCCCCCc1cc(OC)c3ccnc(c3c1)O2)C(=O)NS(=O)(=O)C1CC1 | 13.2 µM | 2.5 µM·h | 60 nM | 3 nM | 0.05 nM | 6 nM
C=C[C@@H]1C[C@]1(NC(=O)[C@@H]1C[C@@H]2CN1C(=O)[C@H](C(C)(C)C)NC(=O)OCCCCCc1cc(OC(F)(F)F)c3ccnc(c3c1)O2)C(=O)NS(=O)(=O)C1CC1 | 8.8 µM | 1.6 µM·h | 4400 nM | 50 nM | 0.75 nM | –
C=C[C@@H]1C[C@]1(NC(=O)[C@@H]1C[C@@H]2CN1C(=O)[C@H](C1CCCCC1)NC(=O)OCCC/C=C/c1ccc3ccnc(c3c1)O2)C(=O)NS(=O)(=O)C1CC1 | 46.9 µM | 0.67 µM·h | 78 nM | 2.5 nM | 0.063 nM | –
C=C[C@@H]1C[C@]1(NC(=O)[C@@H]1C[C@@H]2CN1C(=O)[C@H](C(C)(C)C)NC(=O)OCCC/C=C/c1ccc3ccnc(c3c1)O2)C(=O)NS(=O)(=O)C1CC1 | 18.6 µM | 0.36 µM·h | 14 nM | 4.5 nM | 0.04 nM | –
C=C[C@@H]1C[C@]1(NC(=O)[C@@H]1C[C@@H]2CN1C(=O)[C@H](C(C)(C)C)NC(=O)OCCCCCc1cc(OC)c3ccnc(c3c1)O2)C(=O)NS(=O)(=O)C1CC1 | 33.2 µM | 17.7 µM·h | 35 nM | 2.7 nM | 0.04 nM | –
C=C[C@@H]1C[C@]1(NC(=O)[C@@H]1C[C@@H]2CN1C(=O)[C@H](C(C)(C)C)NC(=O)OCCCCCc1cc(Br)c3ccnc(c3c1)O2)C(=O)NS(=O)(=O)C1CC1 | 5.8 µM | 0.28 µM·h | 170 nM | 2 nM | 0.04 nM | –
C=C[C@@H]1C[C@]1(NC(=O)[C@@H]1C[C@@H]2CN1C(=O)[C@H](C1CCCC1)NC(=O)OCCCCCc1cc3c(nccc3cc1OC)O2)C(=O)NS(=O)(=O)C1CC1 | 8 µM | 18.1 µM·h | 80 nM | 2 nM | 0.03 nM | –
C=C[C@@H]1C[C@]1(NC(=O)[C@@H]1C[C@@H]2CN1C(=O)[C@H](C(C)(C)C)NC(=O)OCCCCCc1cc3c(nccc3cc1OC)O2)C(=O)NS(=O)(=O)C1CC1 | 3 µM | 9.6 µM·h | 113 nM | 3 nM | 0.04 nM | –
C=C[C@@H]1C[C@]1(NC(=O)[C@@H]1C[C@@H]2CN1C(=O)[C@H](C1CCCCC1)NC(=O)OCCCCCc1ccc3ccnc(c3c1)O2)C(=O)NS(=O)(=O)C1CC1 | 29.8 µM | 3.1 µM·h | 181 nM | 4.5 nM | 0.15 nM | –
C=C[C@@H]1C[C@]1(NC(=O)[C@@H]1C[C@@H]2CN1C(=O)[C@H](C(C)(C)C)NC(=O)OCCCCCc1cc(S(C)(=O)=O)c3ccnc(c3c1)O2)C(=O)NS(=O)(=O)C1CC1 | – | – | > 1000 nM | 280 nM | 0.11 nM | –
C=C[C@@H]1C[C@]1(NC(=O)[C@@H]1C[C@@H]2CN1C(=O)[C@H](c1ccccc1)NC(=O)OCCCCCc1ccc3ccnc(c3c1)O2)C(=O)NS(=O)(=O)C1CC1 | – | – | – | – | 1 nM | –
C=C[C@@H]1C[C@]1(NC(=O)[C@@H]1C[C@@H]2CN1C(=O)[C@H](C(C)(C)C)NC(=O)OCCCCCc1ccc3ccnc(c3c1)O2)C(=O)NS(=O)(=O)C1CC1 | – | 0.27 µM·h | 46 nM | 8.7 nM | 0.18 nM | –
C=C[C@@H]1C[C@]1(NC(=O)[C@@H]1C[C@@H]2CN1C(=O)[C@H](Cc1ccccc1)NC(=O)OCCC/C=C/c1ccc3ccnc(c3c1)O2)C(=O)NS(=O)(=O)C1CC1 | 10 µM | 0.43 µM·h | – | 3 nM | 0.65 nM | –
C=C[C@@H]1C[C@]1(NC(=O)[C@@H]1C[C@@H]2CN1C(=O)[C@H](C1CCCC1)NC(=O)OCCC/C=C/c1ccc3ccnc(c3c1)O2)C(=O)NS(=O)(=O)C1CC1 | 9.2 µM | 4.2 µM·h | 40 nM | 2 nM | 0.1 nM | –
C=C[C@@H]1C[C@]1(NC(=O)[C@@H]1C[C@@H]2CN1C(=O)[C@H](c1c[nH]c3ccccc13)NC(=O)OCCC/C=C/c1ccc3ccnc(c3c1)O2)C(=O)NS(=O)(=O)C1CC1 | 0.4 µM | 0.07 µM·h | – | 20 nM | 2 nM | –
C=C[C@@H]1C[C@]1(NC(=O)[C@@H]1C[C@@H]2CN1C(=O)[C@H](C(C)(C)C)NC(=O)OCCCCCc1cc(C(F)(F)F)c3ccnc(c3c1)O2)C(=O)NS(=O)(=O)C1CC1 | – | – | 410 nM | 21 nM | 0.25 nM | –
C=C[C@@H]1C[C@]1(NC(=O)[C@@H]1C[C@@H]2CN1C(=O)[C@H](C(C)(C)C)NC(=O)OCCCCCc1cc(SC)c3ccnc(c3c1)O2)C(=O)NS(=O)(=O)C1CC1 | 12.6 µM | 1.8 µM·h | 34 nM | 2 nM | 0.03 nM | –
C=C[C@@H]1C[C@]1(NC(=O)[C@@H]1C[C@@H]2CN1C(=O)[C@H](C1CCOCC1)NC(=O)OCCCCCc1ccc3ccnc(c3c1)O2)C(=O)NS(=O)(=O)C1CC1 | 0.09 µM | 0.8 µM·h | 34 nM | 15 nM | 0.07 nM | –
C=C[C@@H]1C[C@]1(NC(=O)[C@@H]1C[C@@H]2CN1C(=O)[C@H](C(C)(C)C)NC(=O)OCCCCCc1cc(I)c3ccnc(c3c1)O2)C(=O)NS(=O)(=O)C1CC1 | 24.5 µM | 1.4 µM·h | 56 nM | 2.3 nM | 0.03 nM | –
C=C[C@@H]1C[C@]1(NC(=O)[C@@H]1C[C@@H]2CN1C(=O)[C@H](C(C)(C)C)NC(=O)OCCCCCc1cc(CC)c3ccnc(c3c1)O2)C(=O)NS(=O)(=O)C1CC1 | 12.5 µM | 2.1 µM·h | 90 nM | 2.5 nM | 0.14 nM | –
C=C[C@@H]1C[C@]1(NC(=O)[C@@H]1C[C@@H]2CN1C(=O)[C@H](C1CCC1)NC(=O)OCCCCCc1ccc3ccnc(c3c1)O2)C(=O)NS(=O)(=O)C1CC1 | – | – | 130 nM | 7 nM | 0.18 nM | –
